VIM-2 inhibitor: VIM-2 metallo-beta-lactamase inhibitors, primary screen, biochemical, epi-absorbance readout, Pseudomonas aeruginosa enzyme; actives 0.89% (n = 290,000); purified VIM-2, nitrocefin hydrolysis, epi-absorbance fluorescence; AID 1527, 2009; inhibition, % at 5.6 µM;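 active = inhibition above the mean of all tested compounds plus 3 SD, cutoff set per screening run, cut at about 7.5% in these data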;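 also: red hydrolysis product quenches plate fluorescence so inhibitors raise well fluorescence; 0% = enzyme with DMSO and 100% = DMSO without enzyme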
Yeast superoxide: reduction of superoxide in aged yeast, primary screen, HTS | S. cerevisiae aged cells, superoxide DHE fluorescence; hits give low values | superoxide response (% of plate mean), % at 10 µM | actives 0.18% (n = 330,000);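 active = superoxide response under a set limit, about three screen SD below normal, cut at about 65% in these data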;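 also: yeast aged for seven days with compound at 30 °C before DHE staining; 100% = average MFI of all compound-treated wells on the plate with controls excluded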
PvdQ inh: P. aeruginosa PvdQ acylase inhibitors, primary screen, biochemical, fluorescence, plate reader and imaging, single point. purified PvdQ acylase. PvdQ acylase [Pseudomonas aeruginosa LESB58]. inhibition, % at 10 µM. actives 0.063% (n = 340,000). AID 488965, 2010; in the data active = inhibition above about 30%, passing the limit was not always enough;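 also: 0% = vehicle neutral wells and 100% = reference inhibitor wells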
IMP-1 inhibitor: IMP-1 metallo-beta-lactamase inhibitors, primary screen, biochemical, epi-absorbance readout, Pseudomonas aeruginosa enzyme; purified IMP-1, nitrocefin hydrolysis, epi-absorbance fluorescence; inhibition, % at 5.6 µM; actives 0.45% (n = 290,000); AID 1556, 2009;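 active = inhibition above the mean plus 3 SD of all compounds in the same screening run, cut at about 4.5% in these data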;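 also: 0% = IMP-1 with DMSO and 100% = DMSO wells lacking enzyme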
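System: purified IMP-1; amount: IMP-1 0.2 nM before substrate addition; compound: single dose, 5.6 µM; times: 25 °C, 15 min preincubation, 25 min reaction; signal: Epi-absorbance via hydrolysed-nitrocefin quenching of white-plate fluorescence, 480/530 nm, EDTA stop; benchmarks: DMSO with and without IMP-1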
PHOSPHO1 inh: PubChem AID 1565. actives 1.1% (n = 290,000). Phosphoethanolamine/phosphocholine phosphatase (Homo sapiens), Q8TCT1. inhibition, % at 13.3 µM. recombinant PHOSPHO1, absorbance phosphatase assay; in the data active = inhibition above about 60%
Target sequence (Q8TCT1 whole entry, looked up): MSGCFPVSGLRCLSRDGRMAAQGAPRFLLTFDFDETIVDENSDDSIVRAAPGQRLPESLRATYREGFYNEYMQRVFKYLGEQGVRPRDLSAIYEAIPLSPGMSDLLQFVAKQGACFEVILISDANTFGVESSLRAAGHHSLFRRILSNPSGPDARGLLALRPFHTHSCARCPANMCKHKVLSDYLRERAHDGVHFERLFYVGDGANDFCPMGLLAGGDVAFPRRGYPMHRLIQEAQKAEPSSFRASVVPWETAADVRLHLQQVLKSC
Active calls of the source: *; x = not tested or not shown. Most compounds without a hit are left out; they make up all but 2.2% or so of the library.

SMILES	VIM-2 inhibitor	Yeast superoxide	PvdQ inh	IMP-1 inhibitor	PHOSPHO1 inh
O=C(c1c(F)cccc1F)N1CCCC(c2nc(-c3ccc(F)cc3)no2)C1 (stereo not drawn)	-1	100	11	-2	62*
Cc1ccc(C(=O)CSc2n[nH]c(C)n2)cc1	0	83	-17	-3	92*
Cc1cc2oc(=O)c(CC(=O)O)c(C)c2c2occ(C(C)(C)C)c12	11*	112	-13	4	16
COC(=O)c1ccc(CSc2nc3ccc(C)cc3[nH]2)o1	-1	106	-15	-4	76*
Cc1ccc(S(=O)(=O)N(C)C)cc1NC(=O)COC(=O)c1ccc2ccccc2n1	x	98	3	x	x
Cc1ccc(NC(=S)NCCc2ccccc2)c(C)c1	-5	90	-8	-2	-2
CC(C)OC(=O)c1cccc2c1C(=O)c1ccccc1-2	10*	110	-2	-1	-6
COc1ccccc1N=C(C)C1=C(O)CSC1=O	-3	91	14	5.6*	5
COc1ccccc1-c1nn2c(C3COc4ccccc4O3)nnc2s1 (stereo not drawn)	-1	109	-13	-4	92*
O=C(NCC(=O)N(c1ccc(F)cc1)C(C(=O)NC1CCCC1)c1cccnc1)c1cccs1 (stereo not drawn)	-6	100	5	-4	45
COc1ccc(CCn2c(C)cc(C(=O)CSc3nnnn3-c3ccccc3)c2C)cc1OC	-3	111	-14	-1	-10
Cn1c(-c2cccc(Br)c2)cnc1NCc1ccccc1O	-1	88	5	0	-7
CC/C(=C\C(=O)c1cccnc1)Nc1ccc(C)c(C)c1	-1	101	9	-3	96*
Cc1ccc(C(=O)O)cc1-c1ccc(/C=C2\SC(=O)N(CC(=O)Nc3ccccc3)C2=O)o1	1	103	-8	1	-81
COc1ccc(S(=O)(=O)N2CCC(O)(c3ccc(Cl)cc3)CC2)cc1OC	-3	109	-7	-4	64*
N=C1/C(=C\c2ccc(-c3cccc(C(=O)O)c3)o2)C(=O)N=C2SC=C(c3ccccc3)N12	-2	109	-9	3	80*
CCC(=O)OCCNc1cc(Sc2nc3ccccc3s2)c2nonc2c1[N+](=O)[O-]	-4	101	11	-4	88*
COC(=O)c1ccc(=O)c2nc3/c(=C/O)c(O)cc(=O)c3[nH]c12	18*	45*	6	3	18
CCn1c(COc2ccc(C)cc2)nnc1SCc1nc2ccccc2[nH]1	-5	98	-8	-3	94*
Cc1ccc(Cl)cc1Nc1nc(-c2sc(NC(=O)C(C)(C)C)nc2C)cs1	0	103	-14	18*	72*
CC(C)Cc1nnc(NS(=O)(=O)Cc2ccccc2)s1	10*	100	-10	-4	13
COCCn1nnnc1C(c1ccc(Cl)cc1)N1CCSCC1 (stereo not drawn)	-3	100	-15	-1	74*
COc1ccc(OC)c(C2Nc3c(Cl)ccc(C(=O)O)c3C3C=CCC32)c1 (stereo not drawn)	-1	88	-1	11*	-20
CN(C)CCCNCCCCNC(=O)/C=N/O	-2	95	-13	-2	11
COc1ccc(C(=O)NC(=S)Nc2cccnc2)cc1[N+](=O)[O-]	-2	48*	6	-3	-21
SMILES	VIM-2 inhibitor	Yeast superoxide	PvdQ inh	IMP-1 inhibitor	PHOSPHO1 inh
CN(C)CCCNCCCNC(=O)/C=N/O	-1	93	-8	4.6*	5
NC(=O)CSc1ncc(-c2ccccc2)[nH]1	-2	110	-10	-3	74*
Cc1c(O)c(CN2CCCC2)cc2c1oc(=O)c1ccccc12	9.0*	70	-11	0	-13
COc1ccc(S(=O)(=O)N2CCCOC2CNC(=O)C(=O)NCCCn2ccnc2)cc1 (stereo not drawn)	0	72	-6	0	61*
COC(=O)C1CCc2c(ccc3c2CCCC3)C1=O (stereo not drawn)	x	x	5	x	x
COc1cc(C(=O)NCc2ccc3c(c2)OCO3)c([N+](=O)[O-])cc1OC	1	104	-15	-3	44
COC(=O)C1CCC(=S)N1C(=O)c1ccccc1 (stereo not drawn)	1	106	-10	20*	-1
OCCN1CCN(c2nc(-c3ccccc3O)nc3ccccc23)CC1	11*	103	18	-2	28
Cc1ccc(S(=O)(=O)Nc2ccccc2C(=O)N2CCN(C)CC2)cc1	-3	99	0	-2	23
COc1ccc([C@H]2CC(=O)C=C(c3cc(OC)ccc3OC)C2)cc1	x	98	16	x	x
COc1ccc(N)cc1NC(=O)CN1CCCC1	-2	98	-9	-7	15
CC(=O)c1ccccn1	x	106	-12	x	x
COc1ccc(NC(=O)CCN2C(=O)c3ccccc3S2(=O)=O)c(OC)c1	0	91	4	-3	1
O=C(O)CCCN1C(=O)/C(=C\c2ccc(-c3nc4ccccc4s3)o2)SC1=S	0	97	0	3	93*
N#CC1=C(N)Oc2cc(N)ccc2C1c1cccnc1 (stereo not drawn)	-3	112	-15	-1	0
c1ccc(Cc2nnc3sc(-c4cccs4)nn23)cc1	-3	99	8	-3	18
O=C(CC1Nc2cccc3cccc(c23)NC1=O)Nc1ccccc1 (stereo not drawn)	1	94	-2	-2	-12
COCOc1cc(O)c(C(=O)/C=C/c2ccccc2)c(OCOC)c1	x	90	-1	x	x
COc1cc(C2/C(=C(\O)c3ccc4c(c3)OCCO4)C(=O)C(=O)N2Cc2ccccc2)ccc1O (stereo not drawn)	0	92	-3	0	24
CCOc1ccc(CCNC(=O)CCc2nnc3ccc(N4CCCCC4)nn23)cc1OCC	-1	85	-2	-4	7
O=C1NC(c2cccc(OCc3ccccc3)c2)Nc2ccccc21 (stereo not drawn)	x	x	-9	x	x
Cc1cc(C)n(CC(=O)N/N=C/c2ccc(C)o2)n1	-3	100	-4	-3	62*
Cc1ccc(NC(=S)NNC(=O)c2nn(C)c(C)c2Cl)cc1	-7	107	-16	-1	8
Cc1ccc[n+](CC(=O)Nc2ccc(Cl)c([N+](=O)[O-])c2)c1	8.9*	104	-11	-1	19
CCn1c2nc(SCCN3CCOCC3)nnc2c2cc(C)cc(C)c21	12*	92	-2	-4	42
SMILES	VIM-2 inhibitor	Yeast superoxide	PvdQ inh	IMP-1 inhibitor	PHOSPHO1 inh
N#CC1=C(S)N(c2ccccc2)C(c2ccc(-c3cc(Cl)ccc3Cl)o2)NC1=O (stereo not drawn)	-3	102	6	0	17
COc1cccc(-n2c(COc3ccc(C)cc3)nnc2SCC(=O)O)c1	-1	96	-12	1	74*
Cc1ccc(NC(=O)CN2CC(C)SC2=NC2CCCCC2)cc1 (stereo not drawn)	-1	113	3	-2	74*
Cc1cc(C(=O)CSc2nnc(-c3ccc(F)cc3)o2)c(C)n1CC1CCCO1 (stereo not drawn)	-3	99	-10	0	100*
S=C(Sc1ccc(Cl)cc1)Sc1ccc(Cl)cc1	-5	94	x	-6	22
COc1ccc(CCNC(=O)c2cc3c(=O)n(C)c4ccccc4c3n2C)c(OC)c1	0	61*	1	-3	-97
